Results taken from the RNAGym collection of RNA variant scans (doi:10.1126/science.aae0568).
Fewer inactive variants are shown than the library holds.

B1: tRNA (parent)
chain: GUUCCGUUGGCGUAAUGGUAACGCGUCUCCCUCCUAAGGAGAAGACUGCGGGUUCGAGUCCCGUACGGAACG

Variants of: B1
Test: yeast fitness relative to wild type (ratio to wild type); higher = fitter; tRNA-Arg(CCU), competitive growth, 37 C, YPD
How it was run: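 For this measurement, the tRNA-Arg(CCU) gene was varied by chemical synthesis at a 3% per-site mutation rate across 69 sites, and each variant was placed at the native genomic locus in Saccharomyces cerevisiae. The pooled strains went through a 24-hour competition in YPD at 37°C in six parallel replicates, with amplicons from start and end populations read by 100-nucleotide paired-end sequencing. Darwinian fitness relative to wild type followed from the change in each genotype's frequency. Genotypes needed ≥ 100 starting reads, and estimates < 0.5 were set to 0.5.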

Row | Variant | yeast fitness
1 | C30G A37C C46G A69C | 0.571
2 | C11U C55U U59C A65C | ≤ 0.5
3 | C11A A21C C30U C66U | 0.539
4 | G9C A20C U47C C66A | 0.543
5 | U8A C30G | ≤ 0.5
6 | G38C U64A G68A | ≤ 0.5
7 | A15G C60G A69C | 0.585
8 | A20G C60U | 0.744
9 | G6A C27A A36G A70U | ≤ 0.5
10 | A15C G17A G38C C62U | ≤ 0.5
11 | C4U C30A U53C A70C | ≤ 0.5
12 | C5G A45C U54G | 0.622
13 | C11G U16G G38C U54A C66A | 0.648
14 | G17A A20G C27G A36C | 0.609
15 | C4U G44A A69C | 0.568
16 | C11G G23C A36U G44C G68A | 0.717
17 | U26C C33G A36G A42C C49G G58C C62G | ≤ 0.5
18 | C5G A21C U54A A57G | ≤ 0.5
19 | U2G C5A C55U C61A | ≤ 0.5
20 | U28C G39C G44C | 0.529
21 | U8A C34U | 0.508

Row | Variant | yeast fitness
22 | C27U C49G | 0.916
23 | C24A C33A C46U | 0.534
24 | A40G | 1.01
25 | A37U G67A | 0.724
26 | A15C C31A C34A G67C | ≤ 0.5
27 | G17C C27G U28C A65U | ≤ 0.5
28 | C4A G18C C33U U59A | ≤ 0.5
29 | U7G G25C | 0.958
30 | C24U G41C | 0.847
31 | C31U U54A C62G G68C | ≤ 0.5
32 | C5G U8G G63A | ≤ 0.5
33 | U13G U47C | 1.02
34 | A57G U59C A69U | 0.748
35 | A45G C62A | 0.8
36 | C34G A43U C61G | 0.614
37 | G10C C55G A69C | ≤ 0.5
38 | U16C U28C | 0.859
39 | G6A C11A U26A G52A | ≤ 0.5
40 | C29U A37C G41A A70C | ≤ 0.5
41 | C5G C66U G67A | 0.533
42 | U35A C49U U64A | ≤ 0.5

Row | Variant | yeast fitness
43 | C4A A14G U26A | ≤ 0.5
44 | C4U G58C A69U | 0.785
45 | A14U U26C A57U | ≤ 0.5
46 | C5U G44A U64G | 0.532
47 | C27G A36C | ≤ 0.5
48 | A40C A42G U47C C55A | 0.587
49 | C27G C61U | 0.594
50 | C24G G58C G68A | ≤ 0.5
51 | C22U A36C A45C C55G C62A G68A | ≤ 0.5
52 | C29A G44A U64C | 0.56
53 | U7A A20G G41A A42C G50C A70G | ≤ 0.5
54 | G10A A45G | 0.839
55 | C5A C11U A21C | 0.654
56 | G12A U28G C30G C49U U64C | ≤ 0.5
57 | U28A A45G A69C | ≤ 0.5
58 | C11U U19C C61G A65C | ≤ 0.5
59 | G67U G68C | 0.773
60 | G6A G48C G58A | 0.57
61 | A45G C46U G51C | ≤ 0.5
62 | U2G U13A | 0.822
63 | C4G C30G A69C A70G | ≤ 0.5

Row | Variant | yeast fitness
64 | U3C G18A U53A U54G G67U | ≤ 0.5
65 | A14G C27A C49G U53A C62A | ≤ 0.5
66 | C34G G38C C66A A70U | ≤ 0.5
67 | C11U A42C A57C | ≤ 0.5
68 | A15U G39C U47C | ≤ 0.5
69 | U2A C5U A20U G38A | 0.56
70 | C31U C61U A70U | 0.696
71 | C5G A15C C22A G63A A65G | ≤ 0.5
72 | G18A G23C C30G A36U | ≤ 0.5
73 | C5U C11U C24U G44C | ≤ 0.5
74 | G6A C22G U47A | ≤ 0.5
75 | G17A A70C | 0.842
76 | C34G A40C C46G | 0.562
77 | C4G U7G G12C A20U A70U | ≤ 0.5
78 | G39C A43U A69U | 0.736
79 | C24A C30U C33A G41C A42U | ≤ 0.5
80 | A45C C60G | 0.603
81 | C5U G56C C60A | 0.641
82 | G25C G50A C62G | 0.897
83 | C4A U13A G58C A69U | 0.655
84 | A20U A45U A69U | 0.726
